Test results taken from ChEMBL document CHEMBL1144276, “Synthesis and in vitro selective anti-Helicobacter pylori activity of pyrazoline derivatives” (2005).
≈ marks a conversion by molar mass, not a printed value.

How the values were obtained:
Format in all cases: functional
Helicobacter pylori [1] = test: Minimal inhibitory concentration against metronidazole resistant Helicobacter pylori 8 strain
Method in brief: (§1)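 Agar dilution. Columbia agar with 10% horse serum and 0.25% yeast extract holds serial twofold dilutions of compound, 128 to 0.0039 µg/mL, and plates are made on the day of use. Inoculum is 72 h growth suspended in Wilkins Chalgren broth to 0.5 McFarland, applied as 5 µL by multipoint inoculator. Plates are incubated 72 h at 37 °C, microaerobic (10% CO2).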

Helicobacter pylori [2] = test: Minimal inhibitory concentration against 17 strains of Helicobacter pylori
Method in brief: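 Agar dilution against 16 clinical isolates plus reference strain NCTC 11637 (four metronidazole-resistant). Twofold serial dilutions in Columbia agar with 10% horse serum and 0.25% yeast extract, 128 to 0.0039 µg/mL, plates made fresh. Inoculum: 72 h growth suspended in Wilkins Chalgren broth at 0.5 McFarland, 5 µL multipoint spots; 37 °C, 72 h, microaerobic (10% CO2).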

Helicobacter pylori [3] = test: Minimal inhibitory concentration against metronidazole resistant Helicobacter pylori 20 strain; method in brief: as §1
Helicobacter pylori [4] = test: Minimal inhibitory concentration against metronidazole resistant Helicobacter pylori 19 strain; method in brief: as §1
Helicobacter pylori [5] = test: Minimal inhibitory concentration against metronidazole resistant Helicobacter pylori NCTC 11637 strain; method in brief: as §1

Cc1ncc([N+](=O)[O-])n1CCO [METRONIDAZOLE]
MIC (Helicobacter pylori [1]): 64 µg/mL (≈ 374 µM) | MIC50 (Helicobacter pylori [2]): 0.5 µg/mL (≈ 2.92 µM) | MIC90 (Helicobacter pylori [2]): 64 µg/mL (≈ 374 µM) | MIC (Helicobacter pylori [3]): 64 µg/mL (≈ 374 µM) | MIC (Helicobacter pylori [4]): 64 µg/mL (≈ 374 µM) | MIC (Helicobacter pylori [5]): 64 µg/mL (≈ 374 µM)

CC(=O)N1N=C(c2ccccc2)CC1c1ccc(Cl)cc1 (configuration not stated)
MIC50 (Helicobacter pylori [2]): 4 µg/mL (≈ 13.4 µM) | MIC90 (Helicobacter pylori [2]): 8 µg/mL (≈ 26.8 µM)

COc1ccccc1C1CC(c2ccc(O)cc2)=NN1C(C)=O (configuration not stated)
MIC50 (Helicobacter pylori [2]): 8 µg/mL (≈ 25.8 µM) | MIC90 (Helicobacter pylori [2]): 16 µg/mL (≈ 51.6 µM)

CC(=O)N1N=C(c2c(O)cccc2O)CC1c1ccc(C)cc1 (configuration not stated)
MIC50 (Helicobacter pylori [2]): 32 µg/mL (≈ 103 µM) | MIC90 (Helicobacter pylori [2]): 128 µg/mL (≈ 412 µM)
